Tested on: Japanese patients with RET-rearranged NSCLC
Assay: ALL-RET phase 1/2 trial: safety
Format: in vivo, human
Procedure, shortened: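 Adverse events were graded by NCI CTCAE v4.0, with causal relation to treatment recorded separately. Dose finding used a 3+3 de-escalation design with 3–6 patients per cohort. DLT was evaluated over the first 21-day cycle and defined as grade ≥4 thrombopenia, grade ≥3 febrile neutropenia, grade ≥4 neutropenia lasting ≥4 days, or grade ≥3 non-hematologic toxicity, with specified exceptions. Follow-up ran until January 2019.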

[1] = 600 mg BID (N=6), dose limiting toxicity
[2] = Japanese patients with RET-rearranged NSCLC

CCc1cc2c(cc1N1CCC(N3CCOCC3)CC1)C(C)(C)c1[nH]c3cc(C#N)ccc3c1C2=O [alectinib]
Constipation, any grade, number [causally related] (600 mg BID (N=6)): 4 [4]
Constipation, any grade, percent (600 mg BID (N=6)): 66.7%
Constipation, grade 1–2, number (total) (600 mg BID (N=6)): 4 [4]
Constipation, grade 1–2, number [causally related] (600 mg BID (N=6)): 4 [4]
Constipation, grade 3, number (600 mg BID (N=6)): 0
Constipation, grade 4, number (600 mg BID (N=6)): 0
Creatine phosphokinase increase, any grade, number (total) (600 mg BID (N=6)): 2 [2]
Creatine phosphokinase increase, any grade, number [causally related] (600 mg BID (N=6)): 2 [2]
Creatine phosphokinase increase, any grade, percent (600 mg BID (N=6)): 33.3%
Creatine phosphokinase increase, grade 1–2, number (total) (600 mg BID (N=6)): 1[1]
Creatine phosphokinase increase, grade 1–2, number [causally related] (600 mg BID (N=6)): 1[1]
Creatine phosphokinase increase, grade 4, number (600 mg BID (N=6)): 0
Creatinine increase, any grade, number (total) (600 mg BID (N=6)): 2 [2]
Creatinine increase, any grade, number [causally related] (600 mg BID (N=6)): 2 [2]
Creatinine increase, any grade, percent (600 mg BID (N=6)): 33.3%
Creatinine increase, grade 1–2, number (total) (600 mg BID (N=6)): 2[2]
Creatinine increase, grade 1–2, number [causally related] (600 mg BID (N=6)): 2[2]
Creatinine increase, grade 3, number (600 mg BID (N=6)): 0
Creatinine increase, grade 4, number (600 mg BID (N=6)): 0
Dysgeusia, any grade, number (total) (600 mg BID (N=6)): 2 [2]
Dysgeusia, any grade, number [causally related] (600 mg BID (N=6)): 2 [2]
Dysgeusia, any grade, percent (600 mg BID (N=6)): 33.3%
Dysgeusia, grade 1–2, number (total) (600 mg BID (N=6)): 2 [2]
Dysgeusia, grade 1–2, number [causally related] (600 mg BID (N=6)): 2 [2]
Dysgeusia, grade 3, number (600 mg BID (N=6)): 0
Dysgeusia, grade 4, number (600 mg BID (N=6)): 0
Erythema multiforme, any grade, number (total) (600 mg BID (N=6)): 1 [1]
Erythema multiforme, any grade, number [causally related] (600 mg BID (N=6)): 1 [1]
Erythema multiforme, any grade, percent (600 mg BID (N=6)): 16.7%
Erythema multiforme, grade 1–2, number (600 mg BID (N=6)): 0
Erythema multiforme, grade 4, number (600 mg BID (N=6)): 0
Hepatic function abnormal, any grade, number (total) (600 mg BID (N=6)): 2 [2]
Hepatic function abnormal, any grade, number [causally related] (600 mg BID (N=6)): 2 [2]
Hepatic function abnormal, any grade, percent (600 mg BID (N=6)): 33.3%
Hepatic function abnormal, grade 1–2, number (total) (600 mg BID (N=6)): 1 [1]
Hepatic function abnormal, grade 1–2, number [causally related] (600 mg BID (N=6)): 1 [1]
Hepatic function abnormal, grade 4, number (600 mg BID (N=6)): 0
Lymphocyte decrease, any grade, number (total) (600 mg BID (N=6)): 1 [1]
Lymphocyte decrease, any grade, number [causally related] (600 mg BID (N=6)): 1 [1]
Lymphocyte decrease, any grade, percent (600 mg BID (N=6)): 16.7%
Lymphocyte decrease, grade 1–2, number (600 mg BID (N=6)): 0
Lymphocyte decrease, grade 3, number (600 mg BID (N=6)): 0
Lymphocyte decrease, grade 4, number (total) (600 mg BID (N=6)): 1 [1]
Lymphocyte decrease, grade 4, number [causally related] (600 mg BID (N=6)): 1 [1]
Myalgia, any grade, number (total) (600 mg BID (N=6)): 3 [3]
Myalgia, any grade, number [causally related] (600 mg BID (N=6)): 3 [3]
Myalgia, any grade, percent (600 mg BID (N=6)): 50.0%
Myalgia, grade 1–2, number (total) (600 mg BID (N=6)): 3 [3]
Myalgia, grade 1–2, number [causally related] (600 mg BID (N=6)): 3 [3]
Myalgia, grade 3, number (600 mg BID (N=6)): 0
Myalgia, grade 4, number (600 mg BID (N=6)): 0
Oedema peripheral, any grade, number (total) (600 mg BID (N=6)): 2 [2]
Oedema peripheral, any grade, number [causally related] (600 mg BID (N=6)): 2 [2]
Oedema peripheral, any grade, percent (600 mg BID (N=6)): 33.3%
Oedema peripheral, grade 1–2, number (total) (600 mg BID (N=6)): 2 [2]
Oedema peripheral, grade 1–2, number [causally related] (600 mg BID (N=6)): 2 [2]
Oedema peripheral, grade 3, number (600 mg BID (N=6)): 0
Oedema peripheral, grade 4, number (600 mg BID (N=6)): 0
Rash, any grade, number (total) (600 mg BID (N=6)): 1 [1]
Rash, any grade, number [causally related] (600 mg BID (N=6)): 1 [1]
Rash, any grade, percent (600 mg BID (N=6)): 16.7%
Rash, grade 1–2, number (600 mg BID (N=6)): 0
Rash, grade 4, number (600 mg BID (N=6)): 0
Thromboembolic event, any grade, number (total) (600 mg BID (N=6)): 1 [1]
Thromboembolic event, any grade, number [causally related] (600 mg BID (N=6)): 1 [1]
Thromboembolic event, any grade, percent (600 mg BID (N=6)): 16.7%
Thromboembolic event, grade 1–2, number (600 mg BID (N=6)): 0
Thromboembolic event, grade 4, number (600 mg BID (N=6)): 0
Creatine phosphokinase increase, grade 3, number (total) [1]: 1[1]*
Creatine phosphokinase increase, grade 3, number [causally related] [1]: 1[1]*
Erythema multiforme, grade 3, number (total) [1]: 1 [1]*
Erythema multiforme, grade 3, number [causally related] [1]: 1 [1]*
Hepatic function abnormal, grade 3, number (total) [1]: 1 [1]*
Hepatic function abnormal, grade 3, number [causally related] [1]: 1 [1]*
Rash, grade 3, number (total) [1]: 1 [1]*
Rash, grade 3, number [causally related] [1]: 1 [1]*
Thromboembolic event, grade 3, number (total) [1]: 1 [1]*
Thromboembolic event, grade 3, number [causally related] [1]: 1 [1]*
patients whose treatment was discontinued due to DLTs (600 mg BID, out of 6 patients): 2
MTD (maximum tolerated dose) [2]: 450 mg BID
recommended dose (RD) for phase 2 [2]: 450 mg BID
DLTs observed in case S1-3 (cohort 1, 600 mg BID): grade 3 rash and hepatic function abnormal
DLTs observed in case S1-4 (cohort 1, 600 mg BID): grade 3 erythema multiforme and thromboembolic event
number of dose-limiting toxicities (DLTs) (phase 1 cohort 1, 600 mg BID, 6 patients): 5
patients with DLTs (phase 1 cohort 1, 600 mg BID, of 6 patients): 3
DLTs (phase 1 cohort 2, 450 mg BID, 3 patients): no DLTs
grade 3 adverse events including pneumonitis (phase 2, 450 mg BID): 4%
